Results published in ChEMBL document CHEMBL4680175, “Sulfonamide-based ring-fused analogues for CAN508 as novel carbonic anhydrase inhibitors endowed with antitumor activity: Design, synthesis, and in vitro biological evaluation” (Eur J Med Chem, 2020).
Activity calls are given as the source filed them. The calls are words filed in the database; no cut-off is given here.

Experiments:
[1] = system: OVCAR-8; assay: Antitumor activity against human OVCAR-8 cells assessed as cell growth inhibition at 10 uM incubated for 48 hrs by sulforhodamine B assay; assay type: functional; conditions: read-out: GI
Procedure, shortened: (§1)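 NCI Drug Evaluation Branch protocol: primary single-dose screen at 10 μM across a 57-line human cancer panel. Drug exposure is 48 h. Cell growth and viability are read by sulforhodamine B assay. Data are given as a mean graph of percent growth of treated cells and reported as percentage growth inhibition (GI%).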

[2] = system: RXF 393; assay: Antitumor activity against human RXF 393 cells assessed as cell growth inhibition at 10 uM incubated for 48 hrs by sulforhodamine B assay; assay type: functional; conditions: read-out: GI; procedure, shortened: as §1
[3] = system: NCI-H322M; assay: Antitumor activity against human NCI-H322M cells assessed as cell growth inhibition at 10 uM incubated for 48 hrs by sulforhodamine B assay; assay type: functional; conditions: read-out: GI; procedure, shortened: as §1
[4] = target: Cyclin-dependent kinase 2/cyclin E1 (Homo sapiens, UniProt P24941); assay: Inhibition of CDK2/cyclin E (unknown origin) expressed in baculovirus infected Sf21 insect cells using histone H1 as substrate in presence of [gamma33P]ATP
[5] = system: RPMI-8226; assay: Antitumor activity against human RPMI8226 cells assessed as cell growth inhibition at 10 uM incubated for 48 hrs by sulforhodamine B assay; assay type: functional; conditions: read-out: GI; procedure, shortened: as §1
[6] = system: T47D; assay: Antitumor activity against human T-47D cells assessed as cell growth inhibition at 10 uM incubated for 48 hrs by sulforhodamine B assay; assay type: functional; conditions: read-out: GI
Procedure, shortened: (§2)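 NCI one-dose screen: 57-cell-line panel exposed at 10 μM for 48 h, Drug Evaluation Branch protocol. Growth and viability read by sulforhodamine B; data given as percent growth inhibition from the mean-graph of percent growth of treated cells.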

[7] = system: UACC-62; assay: Antitumor activity against human UACC-62 cells assessed as cell growth inhibition at 10 uM incubated for 48 hrs by sulforhodamine B assay; assay type: functional; conditions: read-out: GI; procedure, shortened: as §2
[8] = system: HCT-116; assay: Antitumor activity against human HCT116 cells assessed as cell growth inhibition at 10 uM incubated for 48 hrs by sulforhodamine B assay; assay type: functional; conditions: read-out: GI; procedure, shortened: as §1
[9] = target: Carbonic anhydrase 12 (Homo sapiens, UniProt O43570); assay: Inhibition of recombinant human carbonic anhydrase 12 preincubated with enzyme for 15 mins by phenol red dye based stopped flow CO2 hydrase assay
Sequence of Carbonic anhydrase 12 (O43570 whole entry): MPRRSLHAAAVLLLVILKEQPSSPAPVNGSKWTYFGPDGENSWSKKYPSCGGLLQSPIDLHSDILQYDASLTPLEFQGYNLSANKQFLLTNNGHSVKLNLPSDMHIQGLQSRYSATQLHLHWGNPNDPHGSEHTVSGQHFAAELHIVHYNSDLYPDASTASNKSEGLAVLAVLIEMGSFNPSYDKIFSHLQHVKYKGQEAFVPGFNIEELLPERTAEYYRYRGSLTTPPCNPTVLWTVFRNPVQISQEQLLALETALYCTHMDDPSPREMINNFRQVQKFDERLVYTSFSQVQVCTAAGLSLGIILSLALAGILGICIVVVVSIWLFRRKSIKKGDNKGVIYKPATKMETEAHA

[10] = system: SNB-75; assay: Antitumor activity against human SNB-75 cells assessed as cell growth inhibition at 10 uM incubated for 48 hrs by sulforhodamine B assay; assay type: functional; conditions: read-out: GI; procedure, shortened: as §2
[11] = system: SF-268; assay: Antitumor activity against human SF268 cells assessed as cell growth inhibition at 10 uM incubated for 48 hrs by sulforhodamine B assay; assay type: functional; conditions: read-out: GI; procedure, shortened: as §1
[12] = system: MDA-MB-231; assay: Antitumor activity against human MDA-MB-231/ATCC cells assessed as cell growth inhibition at 10 uM incubated for 48 hrs by sulforhodamine B assay; assay type: functional; conditions: read-out: GI; procedure, shortened: as §1
[13] = target: CDK9/cyclin T1 (Homo sapiens, UniProt P50750); assay: Inhibition of human full-length N-terminal GST/His6-tagged CDK9 (1 to 372 residues)/His6-tagged Cyclin-T1 (1 to 726 residues) expressed in sf9 cells using (YSPTSPS)2KK peptide as substrate in presence of [gamma33P]ATP
Sequence of CDK9/cyclin T1 (O60563 whole entry, the tested form may be a part): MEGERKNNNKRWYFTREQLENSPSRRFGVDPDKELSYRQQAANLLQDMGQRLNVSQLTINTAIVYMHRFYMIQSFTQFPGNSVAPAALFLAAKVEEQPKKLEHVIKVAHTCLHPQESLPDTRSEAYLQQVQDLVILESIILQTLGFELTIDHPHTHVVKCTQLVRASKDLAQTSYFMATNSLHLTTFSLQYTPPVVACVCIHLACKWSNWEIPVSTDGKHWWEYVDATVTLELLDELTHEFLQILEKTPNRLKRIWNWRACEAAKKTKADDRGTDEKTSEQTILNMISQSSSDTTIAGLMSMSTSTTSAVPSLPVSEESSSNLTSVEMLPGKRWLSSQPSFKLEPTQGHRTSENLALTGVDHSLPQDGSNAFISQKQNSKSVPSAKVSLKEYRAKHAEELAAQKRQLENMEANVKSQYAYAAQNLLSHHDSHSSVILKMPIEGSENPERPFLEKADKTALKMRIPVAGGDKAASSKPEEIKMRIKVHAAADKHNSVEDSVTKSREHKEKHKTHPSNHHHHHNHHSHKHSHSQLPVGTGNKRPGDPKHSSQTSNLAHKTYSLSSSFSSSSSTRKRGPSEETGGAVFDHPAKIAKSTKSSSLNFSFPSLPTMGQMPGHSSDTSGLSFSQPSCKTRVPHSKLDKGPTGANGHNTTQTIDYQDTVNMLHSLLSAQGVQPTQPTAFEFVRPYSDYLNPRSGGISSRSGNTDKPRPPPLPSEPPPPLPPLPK
Sequence of CDK9/cyclin T1 (P50750 whole entry, the tested form may be a part): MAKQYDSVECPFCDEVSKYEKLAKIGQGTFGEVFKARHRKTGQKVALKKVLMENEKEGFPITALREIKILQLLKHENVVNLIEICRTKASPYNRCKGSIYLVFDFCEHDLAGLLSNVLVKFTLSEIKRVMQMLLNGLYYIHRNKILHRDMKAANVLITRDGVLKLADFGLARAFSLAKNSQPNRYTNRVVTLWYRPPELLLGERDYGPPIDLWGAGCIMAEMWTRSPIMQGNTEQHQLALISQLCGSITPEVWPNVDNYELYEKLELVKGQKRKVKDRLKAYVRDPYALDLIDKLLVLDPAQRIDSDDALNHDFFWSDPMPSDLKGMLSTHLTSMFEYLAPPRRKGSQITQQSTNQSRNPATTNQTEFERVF

[14] = system: ACHN; assay: Antitumor activity against human ACHN cells assessed as cell growth inhibition at 10 uM incubated for 48 hrs by sulforhodamine B assay; assay type: functional; conditions: read-out: GI; procedure, shortened: as §1
[15] = system: U-251; assay: Antitumor activity against human U251 cells assessed as cell growth inhibition at 10 uM incubated for 48 hrs by sulforhodamine B assay; assay type: functional; conditions: read-out: GI; procedure, shortened: as §2
[16] = system: SK-OV-3; assay: Antitumor activity against human SK-OV-3 cells assessed as cell growth inhibition at 10 uM incubated for 48 hrs by sulforhodamine B assay; assay type: functional; conditions: read-out: GI; procedure, shortened: as §1
[17] = system: SK-MEL-2; assay: Antitumor activity against human SK-MEL-2 cells assessed as cell growth inhibition at 10 uM incubated for 48 hrs by sulforhodamine B assay; assay type: functional; conditions: read-out: GI; procedure, shortened: as §1
[18] = system: Malme-3M; assay: Antitumor activity against human MALME-3M cells assessed as cell growth inhibition at 10 uM incubated for 48 hrs by sulforhodamine B assay; assay type: functional; conditions: read-out: GI; procedure, shortened: as §1
[19] = system: IGROV-1; assay: Antitumor activity against human IGROV1 cells assessed as cell growth inhibition at 10 uM incubated for 48 hrs by sulforhodamine B assay; assay type: functional; conditions: read-out: GI; procedure, shortened: as §1
[20] = system: 786-0; assay: Antitumor activity against human 786-0 cells assessed as cell growth inhibition at 10 uM incubated for 48 hrs by sulforhodamine B assay; assay type: functional; conditions: read-out: GI; procedure, shortened: as §1
[21] = system: Hs-578T; assay: Antitumor activity against human HS 578T cells assessed as cell growth inhibition at 10 uM incubated for 48 hrs by sulforhodamine B assay; assay type: functional; conditions: read-out: GI; procedure, shortened: as §1
[22] = system: DU-145; assay: Antitumor activity against human DU-145 cells assessed as cell growth inhibition at 10 uM incubated for 48 hrs by sulforhodamine B assay; assay type: functional; conditions: read-out: GI; procedure, shortened: as §1
[23] = system: SR; assay: Antitumor activity against human SR cells assessed as cell growth inhibition at 10 uM incubated for 48 hrs by sulforhodamine B assay; assay type: functional; conditions: read-out: GI; procedure, shortened: as §2
[24] = system: OVCAR-3; assay: Antitumor activity against human OVCAR-3 cells assessed as cell growth inhibition at 10 uM incubated for 48 hrs by sulforhodamine B assay; assay type: functional; conditions: read-out: GI; procedure, shortened: as §1
[25] = system: HCT-15; assay: Antitumor activity against human HCT15 cells assessed as cell growth inhibition at 10 uM incubated for 48 hrs by sulforhodamine B assay; assay type: functional; conditions: read-out: GI; procedure, shortened: as §1
[26] = system: A498; assay: Antitumor activity against human A498 cells assessed as cell growth inhibition at 10 uM incubated for 48 hrs by sulforhodamine B assay; assay type: functional; conditions: read-out: GI; procedure, shortened: as §1
[27] = system: M14; assay: Antitumor activity against human M14 cells assessed as cell growth inhibition at 10 uM incubated for 48 hrs by sulforhodamine B assay; assay type: functional; conditions: read-out: GI; procedure, shortened: as §1
[28] = system: NCI-H522; assay: Antitumor activity against human NCI-H522 cells assessed as cell growth inhibition at 10 uM incubated for 48 hrs by sulforhodamine B assay; assay type: functional; conditions: read-out: GI; procedure, shortened: as §1
[29] = target: Carbonic anhydrase 1 (Homo sapiens, UniProt P00915); assay: Inhibition of recombinant human carbonic anhydrase 1 preincubated with enzyme for 15 mins by phenol red dye based stopped flow CO2 hydrase assay
Sequence of Carbonic anhydrase 1 (P00915 whole entry): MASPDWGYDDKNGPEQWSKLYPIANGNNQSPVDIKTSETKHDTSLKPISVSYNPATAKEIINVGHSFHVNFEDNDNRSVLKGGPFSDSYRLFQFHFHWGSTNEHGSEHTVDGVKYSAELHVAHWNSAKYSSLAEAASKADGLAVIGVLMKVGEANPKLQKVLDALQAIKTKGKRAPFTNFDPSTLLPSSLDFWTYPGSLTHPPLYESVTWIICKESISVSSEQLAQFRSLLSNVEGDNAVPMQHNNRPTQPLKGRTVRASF

[30] = system: LOX IMVI; assay: Antitumor activity against human LOX IMVI cells assessed as cell growth inhibition at 10 uM incubated for 48 hrs by sulforhodamine B assay; assay type: functional; conditions: read-out: GI; procedure, shortened: as §1
[31] = system: UO-31; assay: Antitumor activity against human UO-31 cells assessed as cell growth inhibition at 10 uM incubated for 48 hrs by sulforhodamine B assay; assay type: functional; conditions: read-out: GI; procedure, shortened: as §2
[32] = system: SF-539; assay: Antitumor activity against human SF539 cells assessed as cell growth inhibition at 10 uM incubated for 48 hrs by sulforhodamine B assay; assay type: functional; conditions: read-out: GI; procedure, shortened: as §1
[33] = system: CCRF-CEM; assay: Antitumor activity against human CCRF-CEM cells assessed as cell growth inhibition at 10 uM incubated for 48 hrs by sulforhodamine B assay; assay type: functional; conditions: read-out: GI; procedure, shortened: as §1
[34] = system: MDA-MB-435; assay: Antitumor activity against human MDA-MB-435 cells assessed as cell growth inhibition at 10 uM incubated for 48 hrs by sulforhodamine B assay; assay type: functional; conditions: read-out: GI; procedure, shortened: as §1
[35] = system: NCI-H460; assay: Antitumor activity against human NCI-H460 cells assessed as cell growth inhibition at 10 uM incubated for 48 hrs by sulforhodamine B assay; assay type: functional; conditions: read-out: GI; procedure, shortened: as §1
[36] = system: SW-620; assay: Antitumor activity against human SW620 cells assessed as cell growth inhibition at 10 uM incubated for 48 hrs by sulforhodamine B assay; assay type: functional; conditions: read-out: GI; procedure, shortened: as §2
[37] = system: NCI/ADR-RES; assay: Antitumor activity against human NCI/ADR-RES cells assessed as cell growth inhibition at 10 uM incubated for 48 hrs by sulforhodamine B assay; assay type: functional, cell-based; procedure, shortened: as §1
[38] = target: Carbonic anhydrase 9 (Homo sapiens, UniProt Q16790); assay: Inhibition of recombinant human carbonic anhydrase 9 preincubated with enzyme for 15 mins by phenol red dye based stopped flow CO2 hydrase assay
[39] = system: KM12; assay: Antitumor activity against human KM12 cells assessed as cell growth inhibition at 10 uM incubated for 48 hrs by sulforhodamine B assay; assay type: functional; conditions: read-out: GI; procedure, shortened: as §1
[40] = system: SK-MEL-5; assay: Antitumor activity against human SK-MEL-5 cells assessed as cell growth inhibition at 10 uM incubated for 48 hrs by sulforhodamine B assay; assay type: functional; conditions: read-out: GI; procedure, shortened: as §1
[41] = target: Carbonic anhydrase 2 (Homo sapiens, UniProt P00918); assay: Inhibition of recombinant human carbonic anhydrase 2 preincubated with enzyme for 15 mins by phenol red dye based stopped flow CO2 hydrase assay
[42] = system: SN12C; assay: Antitumor activity against human SN12C cells assessed as cell growth inhibition at 10 uM incubated for 48 hrs by sulforhodamine B assay; assay type: functional; conditions: read-out: GI; procedure, shortened: as §1
[43] = system: HOP-92; assay: Antitumor activity against human HOP92 cells assessed as cell growth inhibition at 10 uM incubated for 48 hrs by sulforhodamine B assay; assay type: functional; conditions: read-out: GI; procedure, shortened: as §1
[44] = system: BT-549; assay: Antitumor activity against human BT-549 cells assessed as cell growth inhibition at 10 uM incubated for 48 hrs by sulforhodamine B assay; assay type: functional; conditions: read-out: GI; procedure, shortened: as §1
[45] = system: CAKI-1; assay: Antitumor activity against human CAKI-1 cells assessed as cell growth inhibition at 10 uM incubated for 48 hrs by sulforhodamine B assay; assay type: functional; conditions: read-out: GI; procedure, shortened: as §1

Nc1nn2cc(-c3ccc(F)cc3)[nH]c2c1/N=N/c1ccc(S(N)(=O)=O)cc1
inhibition of growth at 10 µM [1]: 21%
inhibition of growth at 10 µM [2]: 40%
inhibition of growth at 10 µM [3]: 58%
IC50 [4]: > 12.5 µM
inhibition of growth at 10 µM [5]: 27%
inhibition of growth at 10 µM [6]: 22%
inhibition of growth at 10 µM [7]: 29%
inhibition of growth at 10 µM [8]: 37%
Ki [9]: 18.6 nM
inhibition of growth at 10 µM [10]: 44%
inhibition of growth at 10 µM [11]: 23%
inhibition of growth at 10 µM [12]: 25%
IC50 [13]: > 12.5 µM
inhibition of growth at 10 µM [14]: 48%
inhibition of growth at 10 µM [15]: 24%
inhibition of growth at 10 µM [16]: 26%
inhibition of growth at 10 µM [17]: 30%
inhibition of growth at 10 µM [18]: 42%
inhibition of growth at 10 µM [19]: 38%
inhibition of growth at 10 µM [20]: 32%
inhibition of growth at 10 µM [21]: 33%
inhibition of growth at 10 µM [22]: 30%
inhibition of growth at 10 µM [23]: 33%
inhibition of growth at 10 µM [24]: 21%
inhibition of growth at 10 µM [25]: 40%
inhibition of growth at 10 µM [26]: 60%
inhibition of growth at 10 µM [27]: 35%
inhibition of growth at 10 µM [28]: 45%
Ki [29]: 769 nM
inhibition of growth at 10 µM [30]: 36%
inhibition of growth at 10 µM [31]: 42%
inhibition of growth at 10 µM [32]: 27%
inhibition of growth at 10 µM [33]: 33%
inhibition of growth at 10 µM [34]: 22%
inhibition of growth at 10 µM [35]: 41%
inhibition of growth at 10 µM [36]: 23%
Activity [37]: inactive
Ki [38]: 28.4 nM
inhibition of growth at 10 µM [39]: 27%
inhibition of growth at 10 µM [40]: 23%
Ki [41]: 33.8 nM
inhibition of growth at 10 µM [42]: 31%
inhibition of growth at 10 µM [43]: 25%
inhibition of growth at 10 µM [44]: 26%
inhibition of growth at 10 µM [45]: 53%
